# Starred links: 1 amine or outer side, 2 acyl side, 3 side chain; linkers in the order of their positions; H or OH if unused. Positions of bridges follow the written chain, without caps; N, C: chain ends. Non-standard residues stand in square brackets, D forms with d. Residues, ends and D or L forms follow the SMILES beside them. *: point of attachment. hTyr(3S-OH,4S-OH,3'-OSO3H) = N[C@H](C(=O)O)[C@H](O)[C@@H](O)c1ccc(O)c(OS(=O)(=O)O)c1; Orn(4R-OH,5R-OH) = O=C([C@H](C[C@@H](O)[C@@H](O)N[*:3])N[*:1])[*:2]; Pro(3S-OH,4S-Me) = C[C@H]1CN[C@H](C(=O)O)[C@H]1O; X1 = CCCCCOc1ccc(-c2cc(-c3ccc(C(=O)*)cc3)no2)cc1; Gln(3R-OH) = NC(=O)C[C@@H](O)[C@H](N)C(=O)O; Hyp = O=C(O)[C@@H]1C[C@@H](O)CN1
# Experiments:
# [1] = test system: Nakaseomyces glabratus; test: Antifungal activity against Candida glabrata isolate 21900 expressing Fks1p D632G mutant and wild type Fks2p by CLSI method; type: functional
# [2] = Inhibition of Candida glabrata isolate 3168 wild type 1,3-beta-D-glucan synthase; parameters: species or system Nakaseomyces glabratus
# Summary of the method: (§1)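 Cells grown in YPD broth at 35°C with vigorous shaking to early stationary phase. Membrane protein extracted and glucan synthase partially purified by product entrapment. Filtration polymerization assay measured [3H]glucose incorporation into product, started by adding enzyme. Echinocandin serial dilutions spanned 0.01–10,000 ng/ml, with 1% DMSO controls for anidulafungin. IC50 from variable-slope sigmoidal fit.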
# [3] = target: 1,3-beta-glucan synthase component FKS1 (Candida glabrata, UniProt E2GKZ4, S629P); test: Inhibition of Candida glabrata isolate 5847 1,3-beta-D-glucan synthase Fks1p S629P mutant/wild type Fks2p; parameters: species or system Nakaseomyces glabratus; summary of the method: as §1
# [4] = Inhibition of Candida glabrata isolate 218 wild type 1,3-beta-D-glucan synthase; parameters: species or system Nakaseomyces glabratus; summary of the method: as §1
# [5] = target: 1,3-beta-glucan synthase component FKS1 (Candida glabrata, UniProt E2GKZ4, D632G); test: Inhibition of Candida glabrata isolate 21900 1,3-beta-D-glucan synthase Fks1p D632G mutant/wild type Fks2p; parameters: species or system Nakaseomyces glabratus; summary of the method: as §1
# [6] = Inhibition of Candida glabrata isolate 42971 1,3-beta-D-glucan synthase Fks1p D632Y mutant/Fks2p R1377STOP mutant; parameters: species or system Nakaseomyces glabratus; summary of the method: as §1
# [7] = test system: Nakaseomyces glabratus; test: Antifungal activity against Candida glabrata isolate 234 expressing wild type Fks1p and Fks2p F659V mutant by CLSI method in presence of 50% human serum; type: functional
# Summary of the method: (§2)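 Broth microdilution MIC per CLSI M27-A3 in RPMI 1640 supplemented with 50% serum. Caspofungin and micafungin stocks in sterile water; anidulafungin stock in 100% DMSO; stocks kept at −86°C.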
# [8] = test system: Nakaseomyces glabratus; test: Ratio of IC50 for Candida glabrata wild type 1,3-beta-glucan synthase to IC50 for Candida glabrata 1,3-beta-glucan synthase mutant
# [9] = test system: Nakaseomyces glabratus; test: Antifungal activity against Candida glabrata ATCC 90030 expressing wild type Fks1p and Fks2p by CLSI method; type: functional
# Summary of the method: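 Broth microdilution MIC per CLSI M27-A3 in RPMI 1640 medium, also run in RPMI 1640 with 50% serum. Wild-type control strain. Caspofungin and micafungin dissolved in sterile distilled water and anidulafungin in 100% DMSO; stock solutions stored at −86°C. Geometric means used to compare MICs.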
# [10] = target: 1,3-beta-glucan synthase (Candida glabrata, UniProt F5BCZ9, F659S); test: Inhibition of Candida glabrata isolate 41026 1,3-beta-D-glucan synthase wild type Fks1p/Fks2p F659S mutant; parameters: species or system Nakaseomyces glabratus; summary of the method: as §1
# [11] = test system: Nakaseomyces glabratus; test: Antifungal activity against Candida glabrata isolate 5847 expressing Fks1p S629P mutant and wild type Fks2p by CLSI method; type: functional
# Summary of the method: (§3)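 Broth microdilution MIC per CLSI M27-A3 in RPMI 1640 medium without serum. Caspofungin and micafungin stocks in sterile water; anidulafungin stock in 100% DMSO; stocks kept at −86°C.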
# [12] = target: 1,3-beta-glucan synthase (Candida glabrata, UniProt F5BCZ9, D666E); test: Inhibition of Candida glabrata isolate 42031 1,3-beta-D-glucan synthase wild type Fks1p/Fks2p D666E mutant; parameters: species or system Nakaseomyces glabratus; summary of the method: as §1
# [13] = test system: Nakaseomyces glabratus; test: Antifungal activity against Candida glabrata isolate 42971 expressing Fks1p D632Y mutant and Fks2p R1377STOP mutant by CLSI method; type: functional; summary of the method: as §3
# [14] = test system: Nakaseomyces glabratus; test: Antifungal activity against Candida glabrata isolate 42971 expressing Fks1p D632Y mutant and Fks2p R1377STOP mutant by CLSI method in presence of 50% human serum; type: functional; summary of the method: as §2
# [15] = test system: Nakaseomyces glabratus; test: Antifungal activity against Candida glabrata isolate 51916 expressing wild type Fks1p and Fks2p P667T mutant by CLSI method; type: functional; summary of the method: as §3
# [16] = test system: Nakaseomyces glabratus; test: Antifungal activity against Candida glabrata isolate 42997 expressing Fks1p F625S mutant and wild type Fks2p by CLSI method in presence of 50% human serum; type: functional; summary of the method: as §2
# [17] = target: 1,3-beta-glucan synthase (Candida glabrata, UniProt F5BCZ9, S663P); test: Inhibition of Candida glabrata isolate 3830 1,3-beta-D-glucan synthase wild type Fks1p/Fks2p S663P mutant; parameters: species or system Nakaseomyces glabratus; summary of the method: as §1
# [18] = test system: Nakaseomyces glabratus; test: Antifungal activity against Candida glabrata isolate 42031 expressing wild type Fks1p and Fks2p D666E mutant by CLSI method; type: functional; summary of the method: as §3
# [19] = test system: Nakaseomyces glabratus; test: Antifungal activity against Candida glabrata isolate 3168 expressing wild type Fks1p and Fks2p by CLSI method; type: functional; summary of the method: as §3
# [20] = test system: Nakaseomyces glabratus; test: Antifungal activity against Candida glabrata isolate 42997 expressing Fks1p F625S mutant and wild type Fks2p by CLSI method; type: functional; summary of the method: as §3
# [21] = test system: Nakaseomyces glabratus; test: Antifungal activity against Candida glabrata isolate 3830 expressing wild type Fks1p and Fks2p S663P mutant by CLSI method in presence of 50% human serum; type: functional; summary of the method: as §2
# [22] = test system: Nakaseomyces glabratus; test: Antifungal activity against Candida glabrata isolate 5416 expressing wild type Fks1p and Fks2p W1375L mutant by CLSI method in presence of 50% human serum; type: functional; summary of the method: as §2
# [23] = test system: Nakaseomyces glabratus; test: Antifungal activity against Candida glabrata isolate 3169 expressing Fks1p D632E mutant and wild type Fks2p by CLSI method; type: functional; summary of the method: as §3
# [24] = test system: Nakaseomyces glabratus; test: Antifungal activity against Candida glabrata ATCC 90030 expressing wild type Fks1p and Fks2p by CLSI method in presence of 50% human serum; type: functional; summary of the method: as §2
# [25] = test system: Nakaseomyces glabratus; test: Antifungal activity against Candida glabrata isolate 234 expressing wild type Fks1p and Fks2p F659V mutant by CLSI method; type: functional; summary of the method: as §3
# [26] = Inhibition of Candida glabrata ATCC 90030 wild type 1,3-beta-D-glucan synthase; parameters: species or system Nakaseomyces glabratus; summary of the method: as §1
# [27] = test system: Nakaseomyces glabratus; test: Antifungal activity against Candida glabrata isolate 3168 expressing wild type Fks1p and Fks2p by CLSI method in presence of 50% human serum; type: functional; summary of the method: as §2
# [28] = test system: Nakaseomyces glabratus; test: Antifungal activity against Candida glabrata isolate 51916 expressing wild type Fks1p and Fks2p P667T mutant by CLSI method in presence of 50% human serum; type: functional; summary of the method: as §2
# [29] = target: 1,3-beta-glucan synthase (Candida glabrata, UniProt F5BCZ9, F659V); test: Inhibition of Candida glabrata isolate 234 1,3-beta-D-glucan synthase wild type Fks1p/Fks2p F659V mutant; parameters: species or system Nakaseomyces glabratus; summary of the method: as §1
# [30] = target: 1,3-beta-glucan synthase component FKS1 (Candida glabrata, UniProt E2GKZ4, D632E); test: Inhibition of Candida glabrata isolate 3169 1,3-beta-D-glucan synthase Fks1p D632E mutant/wild type Fks2p; parameters: species or system Nakaseomyces glabratus; summary of the method: as §1
# [31] = target: 1,3-beta-glucan synthase component FKS1 (Candida glabrata, UniProt E2GKZ4, F625S); test: Inhibition of Candida glabrata isolate 42997 1,3-beta-D-glucan synthase Fks1p F625S mutant/wild type Fks2p; parameters: species or system Nakaseomyces glabratus; summary of the method: as §1
# [32] = Inhibition of Candida glabrata isolate 31498 1,3-beta-D-glucan synthase wild type Fks1p/Fks2p F659 deletion mutant; parameters: species or system Nakaseomyces glabratus; summary of the method: as §1
# [33] = test system: Nakaseomyces glabratus; test: Antifungal activity against Candida glabrata isolate 218 expressing wild type Fks1p and Fks2p by CLSI method in presence of 50% human serum; type: functional; summary of the method: as §2
# [34] = test system: Nakaseomyces glabratus; test: Antifungal activity against Candida glabrata isolate 5847 expressing Fks1p S629P mutant and wild type Fks2p by CLSI method in presence of 50% human serum; type: functional; summary of the method: as §2
# Sequence of 1,3-beta-glucan synthase (Candida glabrata, UniProt F5BCZ9, S663P) (F5BCZ9 entry or part of it S663P): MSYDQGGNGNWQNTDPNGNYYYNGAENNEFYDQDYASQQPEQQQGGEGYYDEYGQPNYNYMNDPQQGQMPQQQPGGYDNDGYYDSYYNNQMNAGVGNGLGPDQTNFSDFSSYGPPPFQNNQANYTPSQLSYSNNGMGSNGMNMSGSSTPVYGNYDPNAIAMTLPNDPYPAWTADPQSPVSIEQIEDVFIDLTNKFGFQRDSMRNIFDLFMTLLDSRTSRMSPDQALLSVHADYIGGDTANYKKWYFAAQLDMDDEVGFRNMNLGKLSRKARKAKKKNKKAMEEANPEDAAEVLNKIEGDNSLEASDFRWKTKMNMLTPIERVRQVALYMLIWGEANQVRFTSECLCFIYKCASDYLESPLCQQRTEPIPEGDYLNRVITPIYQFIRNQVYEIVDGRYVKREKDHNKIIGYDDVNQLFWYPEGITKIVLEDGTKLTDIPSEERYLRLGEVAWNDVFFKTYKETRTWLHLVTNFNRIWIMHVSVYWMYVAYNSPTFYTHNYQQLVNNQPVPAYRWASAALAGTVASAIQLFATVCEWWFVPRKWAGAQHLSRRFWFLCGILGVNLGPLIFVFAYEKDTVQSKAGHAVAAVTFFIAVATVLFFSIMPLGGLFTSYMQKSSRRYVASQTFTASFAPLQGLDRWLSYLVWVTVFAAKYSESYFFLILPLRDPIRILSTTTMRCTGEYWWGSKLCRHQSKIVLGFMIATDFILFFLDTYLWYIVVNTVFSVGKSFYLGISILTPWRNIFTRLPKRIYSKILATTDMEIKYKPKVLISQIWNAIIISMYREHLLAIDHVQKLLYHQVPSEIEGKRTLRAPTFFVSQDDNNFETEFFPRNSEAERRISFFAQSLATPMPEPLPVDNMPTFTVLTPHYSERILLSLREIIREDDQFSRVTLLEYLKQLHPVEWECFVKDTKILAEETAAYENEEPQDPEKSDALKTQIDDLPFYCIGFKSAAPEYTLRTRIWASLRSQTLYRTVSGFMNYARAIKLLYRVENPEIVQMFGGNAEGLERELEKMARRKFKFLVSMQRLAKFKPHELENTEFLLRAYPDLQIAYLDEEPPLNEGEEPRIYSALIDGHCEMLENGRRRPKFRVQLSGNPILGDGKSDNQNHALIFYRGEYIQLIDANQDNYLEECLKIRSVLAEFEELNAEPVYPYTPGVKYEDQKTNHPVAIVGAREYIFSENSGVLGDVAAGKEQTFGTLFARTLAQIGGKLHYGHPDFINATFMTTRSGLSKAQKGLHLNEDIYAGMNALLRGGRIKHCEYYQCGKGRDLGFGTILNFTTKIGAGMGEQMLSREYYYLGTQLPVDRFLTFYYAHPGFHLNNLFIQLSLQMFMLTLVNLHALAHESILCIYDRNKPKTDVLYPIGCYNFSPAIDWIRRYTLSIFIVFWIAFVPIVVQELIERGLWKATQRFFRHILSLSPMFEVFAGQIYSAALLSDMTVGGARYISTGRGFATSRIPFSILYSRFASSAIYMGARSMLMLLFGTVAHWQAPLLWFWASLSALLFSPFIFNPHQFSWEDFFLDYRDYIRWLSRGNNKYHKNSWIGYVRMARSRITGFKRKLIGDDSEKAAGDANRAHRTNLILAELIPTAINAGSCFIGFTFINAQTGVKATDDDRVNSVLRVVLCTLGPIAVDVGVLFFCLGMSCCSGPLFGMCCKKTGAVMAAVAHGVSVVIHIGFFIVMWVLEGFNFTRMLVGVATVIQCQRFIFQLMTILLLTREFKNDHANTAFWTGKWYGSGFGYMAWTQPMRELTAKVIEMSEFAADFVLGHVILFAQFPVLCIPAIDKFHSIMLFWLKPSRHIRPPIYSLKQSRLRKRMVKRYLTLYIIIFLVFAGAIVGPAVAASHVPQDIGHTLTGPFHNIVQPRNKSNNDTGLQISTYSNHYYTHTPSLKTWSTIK
# Sequence of 1,3-beta-glucan synthase component FKS1 (Candida glabrata, UniProt E2GKZ4, F625S) (E2GKZ4 entry or part of it F625S): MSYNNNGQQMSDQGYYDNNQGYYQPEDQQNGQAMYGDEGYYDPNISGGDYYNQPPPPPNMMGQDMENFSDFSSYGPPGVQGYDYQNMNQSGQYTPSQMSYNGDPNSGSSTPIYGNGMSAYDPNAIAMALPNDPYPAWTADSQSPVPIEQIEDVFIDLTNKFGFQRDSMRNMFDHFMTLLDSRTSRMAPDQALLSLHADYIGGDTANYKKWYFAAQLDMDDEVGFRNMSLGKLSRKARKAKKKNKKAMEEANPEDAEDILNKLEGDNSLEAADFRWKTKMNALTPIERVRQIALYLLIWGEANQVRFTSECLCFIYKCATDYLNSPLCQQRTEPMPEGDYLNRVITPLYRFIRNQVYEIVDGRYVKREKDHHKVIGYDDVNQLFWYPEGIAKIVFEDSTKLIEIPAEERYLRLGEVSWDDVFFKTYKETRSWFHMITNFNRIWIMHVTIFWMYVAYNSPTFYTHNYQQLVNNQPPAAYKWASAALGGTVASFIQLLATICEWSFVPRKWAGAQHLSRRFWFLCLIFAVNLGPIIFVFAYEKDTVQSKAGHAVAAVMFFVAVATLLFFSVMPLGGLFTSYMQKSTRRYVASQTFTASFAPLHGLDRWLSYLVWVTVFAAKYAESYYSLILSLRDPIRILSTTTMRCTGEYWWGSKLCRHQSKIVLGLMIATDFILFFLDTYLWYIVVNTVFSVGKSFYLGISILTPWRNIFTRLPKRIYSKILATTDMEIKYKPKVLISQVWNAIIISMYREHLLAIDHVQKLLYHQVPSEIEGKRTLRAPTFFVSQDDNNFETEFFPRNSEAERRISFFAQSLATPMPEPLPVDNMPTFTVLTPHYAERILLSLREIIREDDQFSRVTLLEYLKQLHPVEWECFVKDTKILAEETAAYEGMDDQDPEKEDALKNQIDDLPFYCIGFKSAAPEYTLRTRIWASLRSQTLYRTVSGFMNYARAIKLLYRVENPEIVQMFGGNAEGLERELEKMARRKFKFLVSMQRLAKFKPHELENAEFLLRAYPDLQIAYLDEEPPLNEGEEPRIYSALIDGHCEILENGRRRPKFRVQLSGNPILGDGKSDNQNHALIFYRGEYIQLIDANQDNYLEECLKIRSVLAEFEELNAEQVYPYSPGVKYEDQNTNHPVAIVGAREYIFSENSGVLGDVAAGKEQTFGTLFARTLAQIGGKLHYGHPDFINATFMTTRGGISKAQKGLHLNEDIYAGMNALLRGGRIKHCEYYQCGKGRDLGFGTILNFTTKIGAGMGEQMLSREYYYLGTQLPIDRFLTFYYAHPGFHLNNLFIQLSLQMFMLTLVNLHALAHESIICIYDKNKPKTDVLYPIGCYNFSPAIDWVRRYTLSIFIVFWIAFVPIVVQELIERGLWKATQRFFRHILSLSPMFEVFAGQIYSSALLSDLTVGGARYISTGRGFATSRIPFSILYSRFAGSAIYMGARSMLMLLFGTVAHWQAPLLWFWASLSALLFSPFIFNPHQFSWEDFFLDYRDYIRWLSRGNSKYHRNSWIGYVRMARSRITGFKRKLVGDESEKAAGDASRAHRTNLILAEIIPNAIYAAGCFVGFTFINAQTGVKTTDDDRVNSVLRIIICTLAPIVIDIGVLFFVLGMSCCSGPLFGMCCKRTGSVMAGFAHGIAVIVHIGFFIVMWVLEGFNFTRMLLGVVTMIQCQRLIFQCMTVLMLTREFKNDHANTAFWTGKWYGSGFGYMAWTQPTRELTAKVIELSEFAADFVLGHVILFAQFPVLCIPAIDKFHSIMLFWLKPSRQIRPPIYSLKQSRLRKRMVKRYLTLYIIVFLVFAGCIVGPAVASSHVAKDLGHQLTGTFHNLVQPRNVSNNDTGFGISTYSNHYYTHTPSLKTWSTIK
compound,measurement,setting,value
"CCCCCOc1ccc(-c2cc(-c3ccc(C(=O)N[C@H]4C[C@@H](O)[C@@H](O)NC(=O)[C@@H]5[C@@H](O)[C@@H](C)CN5C(=O)[C@H]([C@H](O)CC(N)=O)NC(=O)[C@H]([C@H](O)[C@@H](O)c5ccc(O)c(OS(=O)(=O)O)c5)NC(=O)[C@@H]5C[C@@H](O)CN5C(=O)[C@H]([C@@H](C)O)NC4=O)cc3)no2)cc1 [MICAFUNGIN] (X1-[Orn(4R-OH,5R-OH)]T[Hyp][hTyr(3S-OH,4S-OH,3'-OSO3H)][Gln(3R-OH)][Pro(3S-OH,4S-Me)]; lactam 1-C)",MIC,[1],0.5 µg/mL
same,IC50,[2],0.00129 µg/mL
same,IC50,[3],673 nM
same,IC50,[4],0.00056 µg/mL
same,IC50,[5],270 nM
same,IC50,[6],0.4134 µg/mL
same,MIC,[7],8 µg/mL
same,Ratio IC50,[8],60
same,MIC,[9],0.03 µg/mL
same,IC50,[10],840 nM
same,MIC,[11],2 µg/mL
same,IC50,[12],69.8 nM
same,MIC,[13],1 µg/mL
same,MIC,[14],8 µg/mL
same,MIC,[15],0.4 µg/mL
same,MIC,[16],4 µg/mL
same,IC50,[17],2020 nM
same,MIC,[18],0.25 µg/mL
same,MIC,[19],0.06 µg/mL
same,MIC,[20],0.5 µg/mL
same,MIC,[21],8 µg/mL
same,MIC,[22],2 µg/mL
same,MIC,[23],2.52 µg/mL
same,MIC,[24],0.25 µg/mL
same,MIC,[25],1 µg/mL
same,IC50,[26],0.00071 µg/mL
same,MIC,[27],0.5 µg/mL
same,MIC,[28],4 µg/mL
same,IC50,[29],89.3 nM
same,IC50,[30],350 nM
same,IC50,[31],99.4 nM
same,IC50,[32],0.1235 µg/mL
same,MIC,[33],1 µg/mL
same,MIC,[34],8 µg/mL
